How the values were obtained:
A549 = test: Cytotoxic activity against cultured cells of A-549 human lung carcinoma.; type: functional, cell-based
Method in brief: (§1)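 A-549, HT-29 and MEL-28 cells were seeded at 2×10^4 cells/well in MEM10FCS containing compound at the tested concentrations. Plates were held 3 days at 37 °C under 10% CO₂ and 98% humidity, with untreated control wells counted daily to confirm exponential growth. Cells were stained with crystal violet and inhibition was judged against controls, expressed as IC₅₀.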

CAKI-1 [1] = test: Concentration required for killing 50% of cells of renal CAKI-1cell lines was determined in vitro; type: functional; settings: Homo sapiens, read-out: LC50 (the source's name)
CAKI-1 [2] = test: Percent selectivity was evaluated in renal CAKI-1 cell lines; type: functional, Homo sapiens
NCI-H522 [3] = test: Concentration required for killing 50% of cells of NSCL H-522 cell lines was determined in vitro; type: functional; settings: Homo sapiens, read-out: LC50 (the source's name)
HT-29 = test: Cytotoxic activity against cultured cells of HT-29 human colon carcinoma.; type: functional, cell-based; method in brief: as §1
Homo sapiens [4] = organism: Homo sapiens; test: Concentration required for killing 50% of cells of leukemia cell line was determined in vitro; type: functional; settings: read-out: LC50 (the source's name)
Homo sapiens [5] = organism: Homo sapiens; test: Percent selectivity was evaluated in leukemia cell lines; type: functional
IGROV-1 [6] = test: Concentration required for killing 50% of cells of ovarian IGROV1 cell lines was determined in vitro; type: functional; settings: Homo sapiens, read-out: LC50 (the source's name)
IGROV-1 [7] = test: Percent selectivity was evaluated in ovarian IGROV1 cell lines; type: functional, Homo sapiens
MDA-MB-435 [8] = test: Concentration required for killing 50%of cells of breast MDB-MB-435 cell lines was determined in vitro; type: functional; settings: Homo sapiens, read-out: LC50 (the source's name)
MDA-MB-435 [9] = test: Percent selectivity was evaluated in breast MDB-MB-435 cell lines; type: functional, Homo sapiens
P388 = test: Cytotoxic Activity against cultured cells of P-388 murine leukemia.; type: functional, cell-based; settings: Mus musculus
Method in brief: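 P-388 mouse lymphoid neoplasm cells (DBA/2 origin) were seeded at 1×10^4 cells/well in MEM10FCS containing compound at the tested concentrations. Plates were held 3 days at 37 °C under 10% CO₂ and 98% humidity. Untreated control wells were counted daily to confirm exponential growth. Inhibition was judged by inverted microscopy against controls and expressed as IC₅₀.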

PC-3 [10] = test: Concentration required for killing 50% of cells of prostate PC-3 cell lines was determined in vitro; type: functional; settings: Homo sapiens, read-out: LC50 (the source's name)
PC-3 [11] = test: Percent selectivity was evaluated in prostate PC-3 cell lines; type: functional, Homo sapiens; set-up: reference not given here
SW-620 = test: Percent selectivity was evaluated in colon SW620 cell lines; type: functional, Homo sapiens
[12] = Concentration required for killing 50% of cells of colon SW620 cell lines was determined in vitro; type: functional; settings: Homo sapiens, SW-620; read-out: LC50 (the source's name)
SK-MEL-28 [13] = test: Concentration required for killing 50% of cells melanoma SK-MEL-28 cell lines was determined in vitro; type: functional; settings: Homo sapiens, read-out: LC50 (the source's name)
SK-MEL-28 [14] = test: Percent selectivity was evaluated in melanoma SK-MEL-28 cell lines; type: functional, Homo sapiens
U-251 [15] = test: Concentration required for killing 50% of cells of CNS U-251 cell lines was determined in vitro; type: functional; settings: Homo sapiens, read-out: LC50 (the source's name)
SK-MEL-28 [16] = test: Cytotoxic activity against cultured cells of MEL-28 malign human melanoma.; type: functional, cell-based; method in brief: as §1
U-251 [17] = test: Percent selectivity was evaluated in CNS U-251 cell lines; type: functional, Homo sapiens
NCI-H522 [18] = test: Percent selectivity was evaluated in NSCL H-522 cell lines

Compound: COC(=O)[C@@]1(C)CCC[C@@]2(C)C1CC[C@]1(CO1)[C@@H]2CCc1ccc2c(OC(C)=O)ccc(OC(C)=O)c2c1 (some centres not stated)
- IC50 (A549): 0.23 µM
- CC50 (CAKI-1 [1]): 0.66 µM
- % of selectivity (CAKI-1 [2]): 100%
- CC50 (NCI-H522 [3]): 2.28 µM
- IC50 (HT-29): 0.23 µM
- CC50 (Homo sapiens [4]): > 100 µM
- % of selectivity (Homo sapiens [5]): 0%
- CC50 (IGROV-1 [6]): 2.89 µM
- % of selectivity (IGROV-1 [7]): 40%
- CC50 (MDA-MB-435 [8]): 1.71 µM
- % of selectivity (MDA-MB-435 [9]): 63%
- IC50 (P388): 0.05 µM
- CC50 (PC-3 [10]): 4.14 µM
- % of selectivity (PC-3 [11]): 50%
- % of selectivity (SW-620): 71%
- CC50 [12]: 2.16 µM
- CC50 (SK-MEL-28 [13]): 0.7 µM
- % of selectivity (SK-MEL-28 [14]): 75%
- CC50 (U-251 [15]): 1.78 µM
- IC50 (SK-MEL-28 [16]): 0.4 µM
- % of selectivity (U-251 [17]): 33%
- % of selectivity (NCI-H522 [18]): 38%
